The text below walks through data of ChEMBL document CHEMBL1156107, “Synthesis of new alkylaminooxysterols with potent cell differentiating activities: identification of leads for the treatment of cancer and neurodegenerative diseases” (J Med Chem, 2009).

Active and inactive are the calls of the source. No cut-off for these calls is given here.

Data set [1] concerns U-937. Put plainly: Induction of dendrite out growth in IL-4/GMCSF-stimulated human U937 cells assessed as dendrite length at 100 nM after 48 hrs by light microscopy. Type of data set: functional. In short, it runs like this:
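U937 cells at 1.1 × 10⁶ cells/mL were primed with 10 ng/mL PMA for 48 h in RPMI with 10% heat-inactivated serum. Adherent cells were then given 100 ng/mL IL-4 plus 100 ng/mL GM-CSF or 100 nM compound for 48 h. Dendrite length scored by light microscopy, from none to over 100 μm with a contact network.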

Data set [2] concerns U-937. In words: Cytotoxicity against human U937 cells after 3 days by trypan blue exclusion assay. Type of data set: functional, cell-based. In a few lines: (§1)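 U937 and P19 cells treated with compound. Cell death scored by trypan blue exclusion, with cells scraped, suspended in 0.25% w/v trypan blue in PBS and counted in a Malassez cell. IC50 is the concentration giving 50% cytotoxicity.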

For data set [3], the system named is P19. In words: Induction of dendrite out growth in IL-4/GMCSF-stimulated mouse P19 cells assessed as dendrite length at 100 nM after 48 hrs by light microscopy. The class given is functional.
The subject of data set [4] is P19. Put plainly: Cytotoxicity against mouse P19 cells after 3 days by trypan blue exclusion assay. The class given is functional, cell-based. In short, it runs like this: as §1
For another data set, the species on record is Homo sapiens. Put plainly: Plasma concentration healthy human. The class given is ADME, organism-based. Particulars: in vivo.
Data set [5] relates to U-937. Put plainly: Cytotoxicity against human U937 cells up to 20 uM after 3 days by trypan blue exclusion assay. The class given is functional, cell-based. In a few lines:
as §1

Data set [6] has as its system P19. In words: Cytotoxicity against mouse P19 cells up to 20 uM after 3 days by trypan blue exclusion assay. The class given is functional, cell-based. In a few lines:
as §1

For data set [7], the system named is MCF7. Put plainly: Induction of human MCF7 cell differentiation assessed as lipid accumulation in intracytoplasmic vesicle at 5 uM after 48 hrs by oil red O staining-based light microscopy. The class given is functional. In short, it runs like this:
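MCF-7 cells on glass coverslips treated with drug, fixed in 3.7% paraformaldehyde for 1 h at room temperature, and stained with oil red O in 60% isopropanol with hematoxylin counterstain. Dye extracted with isopropanol and read at 510 nm, with control subtracted and the value normalized to SYBR green DNA stain.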

Data set [8] relates to MCF7. Put plainly: Induction of human MCF7 cell differentiation assessed as milk fat accumulation in intracytoplasmic vesicle at 5 uM after 48 hrs by Bligh and Dyer method. Type of data set: functional, cell-based. In a few lines:
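MCF-7 cells (5 million) exposed to vehicle or compound for 48 h, washed three times in PBS. Lipids extracted by the Bligh and Dyer method and triglycerides quantified.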

Data set [9] deals with MCF7. Put plainly: Induction of human MCF7 cell differentiation assessed as stimulation of milk fat globulin expression at 5 uM after 48 hrs by immunocytochemistry. The class given is functional, cell-based.
Where [10] appears, read: Homo sapiens, U-937, 72 h, read-out: IC50.
Where [11] appears, read: Mus musculus, P19, 72 h, read-out: IC50.

In general, IC50 refers to the concentration that gives 50% inhibition. Regarding `CC(C)CCC[C@@H](C)[C@H]1CC[C@H]2[C@@H]3C[C@@H](NCCCCN)[C@@]4(O)C[C@@H](O)CC[C@]4(C)[C@H]3CC[C@]12C`, the Activity came out at 5 um in the data set with U-937 [1] and 10 um in the data set with P19 [3]. In addition, the values for the IC50 in the data set on U-937 [2] (setting [10]) and with P19 [4] (setting [11]) were 2100 nM and 2600 nM, respectively.
`CC(C)CCC[C@@H](C)[C@H]1CC[C@H]2[C@@H]3C[C@@H](NCCCNCCCCN)[C@@]4(O)C[C@@H](O)CC[C@]4(C)[C@H]3CC[C@]12C`: the Activity with U-937 [1] was under 5 um; in the data set on P19 [3], 50 um. Besides, the IC50 result in the data set on U-937 [2] (u-937) and in the data set with P19 [4] (p19) was “Not Active” throughout.
In the case of `NCCc1c[nH]cn1` [HISTAMINE], the result with U-937 [1] and with P19 [3] was inactive. Moreover, the IC50 result with U-937 [2] (u-937) and with P19 [4] (p19) was “Not Active” in each case.
On to `C[C@]12CC[C@H]3[C@@H](C[C@@H]4O[C@@]45C[C@@H](O)CC[C@]35C)[C@@H]1CC[C@@H]2O`, for which the result in the data set with U-937 [1] and with P19 [3] was inactive. In addition, the IC50 entry in the data set on U-937 [2] (u-937) and with P19 [4] (p19) was “Not Active” throughout.
Consider `CC(=O)O[C@H]1CC[C@]2(C)[C@H]3CC[C@]4(C)[C@@H]([C@H](C)CCCC(C)C)CC[C@H]4[C@@H]3C[C@@H](NCCc3c[nH]cn3)[C@@]2(O)C1`, for which the Activity in the data set with U-937 [1] and in the data set on P19 [3] was 50 um throughout. The IC50 with U-937 [2] (setting [10]) stood at 900 nM; in the data set on P19 [4] (setting [11]), 2500 nM.
As to `CC[C@H](CC[C@@H](C)[C@H]1CC[C@H]2[C@@H]3C[C@@H](NCCc4c[nH]cn4)[C@@]4(O)C[C@@H](O)CC[C@]4(C)[C@H]3CC[C@]12C)C(C)C`, the Activity with U-937 [1] and with P19 [3] was 50 um throughout. Further, the concentration for half-maximal inhibition (IC50) with U-937 [2] (setting [10]) turned out to be 1100 nM; in the data set on P19 [4] (setting [11]), 2500 nM.
For `CC(C)CCC[C@@H](C)[C@H]1CC[C@H]2C3=C[C@@H](NCCCCN)[C@@]4(O)C[C@@H](O)CC[C@]4(C)[C@H]3CC[C@]12C`, the Activity with U-937 [1] was determined as 5 um; in the data set on P19 [3] it was 50 um. Moreover, the values for the IC50 in the data set on U-937 [2] (setting [10]) and with P19 [4] (setting [11]) were 2600 nM and 2800 nM, respectively.
In the case of `CC(=O)O[C@H]1CC[C@]2(C)[C@H]3CC[C@]4(C)[C@@H]([C@H](C)CCCC(C)C)CC[C@H]4[C@@H]3C[C@@H]3O[C@@]32C1`, the outcome with U-937 [1] and in the data set on P19 [3] was inactive. Also, the IC50 entry in the data set with U-937 [2] (u-937) and in the data set with P19 [4] (p19) was “Not Active” each time.
In the case of `CC(C)CCC[C@@H](C)[C@H]1CC[C@H]2[C@@H]3C[C@H]4O[C@]45C[C@@H](O)CC[C@]5(C)[C@H]3CC[C@]12C`, in the data set listed under Homo sapiens, the concentration turned out to be 1 nM. In addition, the outcome in the data set with U-937 [1] and in the data set on P19 [3] was inactive. Besides, the IC50 entry in the data set on U-937 [2] (u-937) and with P19 [4] (p19) was “Not Active” throughout.
For the compound `CC(C)CCC[C@@H](C)[C@H]1CC[C@H]2C3=C[C@@H](NCCCNCCCCNCCCN)[C@@]4(O)C[C@@H](O)CC[C@]4(C)[C@H]3CC[C@]12C`, the results for the Activity in the data set on U-937 [1] and with P19 [3] were under 5 um and 10 um, respectively. Also, the IC50 result with U-937 [2] (u-937) and in the data set on P19 [4] (p19) was “Not Active” each time.
For `CC[C@H](CC[C@@H](C)[C@H]1CC[C@H]2[C@@H]3C[C@@H]4O[C@@]45C[C@@H](O)CC[C@]5(C)[C@H]3CC[C@]12C)C(C)C`, the outcome with U-937 [1] and in the data set with P19 [3] was inactive. The IC50 result in the data set with U-937 [2] (u-937) and in the data set on P19 [4] (p19) was “Not Active” in each case.
In the case of `CC(C)CCC[C@@H](C)[C@H]1CC[C@H]2[C@@H]3C[C@@H](NCCCCNCCCN)[C@@]4(O)C[C@@H](O)CC[C@]4(C)[C@H]3CC[C@]12C`, the values for the Activity with U-937 [1] and in the data set on P19 [3] were under 5 um and 50 um, respectively. The half-inhibitory concentration (IC50) result in the data set on U-937 [2] (u-937) and with P19 [4] (p19) was “Not Active” throughout. Further, the result with U-937 [5] and in the data set on P19 [6] was inactive.
`CCCC(=O)O[C@H]1CC[C@]2(C)[C@H]3CC[C@]4(C)[C@@H]([C@H](C)CCCC(C)C)CC[C@H]4[C@@H]3C[C@@H]3O[C@@]32C1`: the result in the data set with U-937 [1] and with P19 [3] was inactive. Moreover, the 50% inhibitory concentration (IC50) result in the data set with U-937 [2] (u-937) and with P19 [4] (p19) was “Not Active” throughout.
Turning to `CC(C)CCC[C@@H](C)[C@H]1CC[C@H]2[C@@H]3CC=C4C[C@@H](O)CC[C@]4(C)[C@H]3CC[C@]12C` [CHOLESTEROL], the result in the data set on U-937 [1] and in the data set on P19 [3] was inactive. Besides, the IC50 entry in the data set with U-937 [2] (u-937) and with P19 [4] (p19) was “Not Active” in each case.
Compound `CC(C)CCC[C@@H](C)[C@H]1CC[C@H]2[C@@H]3C[C@@H]4O[C@@]45C[C@@H](O)CC[C@]5(C)[C@H]3CC[C@]12C` gave a concentration in the data set filed under Homo sapiens of 1 nM. In addition, the result in the data set on U-937 [1] and in the data set with P19 [3] was inactive. In addition, the IC50 result with U-937 [2] (u-937) and with P19 [4] (p19) was “Not Active” in each case.
Turning to `CC(C)CCC[C@@H](C)[C@H]1CC[C@H]2C3=C[C@@H](NCCCCNCCCN)[C@@]4(O)C[C@@H](O)CC[C@]4(C)[C@H]3CC[C@]12C`, the results for the Activity in the data set on U-937 [1] and in the data set on P19 [3] were under 5 um and 50 um, respectively. Besides, the IC50 entry with U-937 [2] (u-937) and in the data set with P19 [4] (p19) was “Not Active” in each case.
On to `CCCC(=O)O[C@H]1CC[C@]2(C)[C@H]3CC[C@]4(C)[C@@H]([C@H](C)CCCC(C)C)CC[C@H]4[C@@H]3C[C@@H](NCCc3c[nH]cn3)[C@@]2(O)C1`, for which the result in the data set on U-937 [1] and with P19 [3] was inactive. Moreover, the IC50 in the data set on U-937 [2] (setting [10]) was determined as 8200 nM; with P19 [4] (setting [11]) it was 9400 nM.
For the compound `CC(C)CCC[C@@H](C)[C@H]1CC[C@H]2C3=C[C@@H](NCCc4c[nH]cn4)[C@@]4(O)C[C@@H](O)CC[C@]4(C)[C@H]3CC[C@]12C`, the Activity in the data set with U-937 [1] is listed as under 5 um; with P19 [3], 5 um. In addition, the IC50 in the data set with U-937 [2] (setting [10]) came to 7600 nM; in the data set with P19 [4] (setting [11]) it was 5300 nM.
For `CC(C)CCC[C@@H](C)[C@H]1CC[C@H]2C3=C[C@@H]4O[C@@]45C[C@@H](O)CC[C@]5(C)[C@H]3CC[C@]12C`, the outcome in the data set with U-937 [1] and in the data set with P19 [3] was inactive. Also, the IC50 entry in the data set on U-937 [2] (u-937) and with P19 [4] (p19) was “Not Active” in each case.
As to `C[C@]12CC[C@H]3[C@@H](C[C@@H](NCCc4c[nH]cn4)[C@@]4(O)C[C@@H](O)CC[C@]34C)[C@@H]1CC[C@@H]2O`, the result with U-937 [1] and in the data set with P19 [3] was inactive. In addition, the IC50 was determined as 9800 nM in the data set with U-937 [2] (setting [10]) and 7300 nM with P19 [4] (setting [11]).
As for `CC(C)CCC[C@@H](C)[C@H]1CC[C@H]2[C@@H]3C[C@@H](NCCCNCCCCNCCCN)[C@@]4(O)C[C@@H](O)CC[C@]4(C)[C@H]3CC[C@]12C`, the figures for the Activity in the data set on U-937 [1] and with P19 [3] were under 5 um and 10 um, respectively. For the same compound, the IC50 result in the data set with U-937 [2] (u-937) and in the data set with P19 [4] (p19) was “Not Active” throughout.
Regarding `NCCCCN` [PUTRESCINE], the result in the data set on U-937 [1] and in the data set with P19 [3] was inactive. Moreover, the IC50 entry in the data set with U-937 [2] (u-937) and in the data set with P19 [4] (p19) was “Not Active” in each case.
On to `NCCCNCCCCNCCCN` [SPERMINE], for which the result in the data set with U-937 [1] and in the data set with P19 [3] was inactive. For the same compound, the IC50 entry in the data set with U-937 [2] (u-937) and with P19 [4] (p19) was “Not Active” throughout.
With `CC/C(=C(\c1ccccc1)c1ccc(OCCN(C)C)cc1)c1ccccc1`, the outcome in the data set on MCF7 [7], with MCF7 [8] and in the data set with MCF7 [9] was Active.
For `NCCCCNCCCN` [SPERMIDINE], the result in the data set on U-937 [1] and with P19 [3] was inactive. Besides, the concentration for half-maximal inhibition (IC50) entry in the data set on U-937 [2] (u-937) and in the data set on P19 [4] (p19) was “Not Active” each time.
